Tests used:
[1] = biological target: T1, Peroxisome proliferator-activated receptor alpha (Homo sapiens, UniProt Q07869); assay: Transactivation of human PPARalpha expressed in human HepG2 cells co-transfected with PPRE3-TK-Luc by luciferase reporter gene assay; format: cell-based
T1 sequence (Q07869 whole entry): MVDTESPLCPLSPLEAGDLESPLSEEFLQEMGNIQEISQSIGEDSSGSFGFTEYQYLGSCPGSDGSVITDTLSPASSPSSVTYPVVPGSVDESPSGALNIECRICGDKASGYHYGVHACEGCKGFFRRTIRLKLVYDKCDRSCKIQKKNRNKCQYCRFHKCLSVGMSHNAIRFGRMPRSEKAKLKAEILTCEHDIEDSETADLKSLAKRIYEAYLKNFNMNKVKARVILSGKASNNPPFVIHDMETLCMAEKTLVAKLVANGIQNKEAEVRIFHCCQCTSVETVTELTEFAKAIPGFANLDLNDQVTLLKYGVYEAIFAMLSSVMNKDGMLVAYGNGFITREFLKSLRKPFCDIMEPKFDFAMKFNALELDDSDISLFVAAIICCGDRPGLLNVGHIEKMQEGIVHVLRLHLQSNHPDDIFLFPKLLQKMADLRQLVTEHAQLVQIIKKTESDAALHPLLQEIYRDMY

[2] = biological target: T2, Peroxisome proliferator-activated receptor gamma (Homo sapiens, UniProt P37231); assay: Transactivation of human PPARgamma expressed in human HepG2 cells co-transfected with PPRE3-TK-Luc by luciferase reporter gene assay; format: cell-based
T2 sequence (P37231 whole entry): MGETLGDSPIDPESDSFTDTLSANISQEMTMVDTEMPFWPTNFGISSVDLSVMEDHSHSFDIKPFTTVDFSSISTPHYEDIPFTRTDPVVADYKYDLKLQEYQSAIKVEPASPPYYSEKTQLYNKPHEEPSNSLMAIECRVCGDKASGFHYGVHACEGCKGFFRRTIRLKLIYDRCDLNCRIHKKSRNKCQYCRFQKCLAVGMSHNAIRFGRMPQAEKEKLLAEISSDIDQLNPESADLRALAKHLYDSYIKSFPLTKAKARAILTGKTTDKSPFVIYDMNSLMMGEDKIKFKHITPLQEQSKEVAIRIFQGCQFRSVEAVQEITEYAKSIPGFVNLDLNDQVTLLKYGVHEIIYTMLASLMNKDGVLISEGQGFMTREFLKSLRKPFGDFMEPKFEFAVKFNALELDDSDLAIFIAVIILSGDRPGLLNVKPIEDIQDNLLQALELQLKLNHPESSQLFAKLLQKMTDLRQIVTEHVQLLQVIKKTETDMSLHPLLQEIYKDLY
How it was run: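 HepG2 cells transfected with pSG5 vector carrying hPPARα, hPPARγ or hPPARδ cDNA, co-transfected with PPRE3-TK-luc. Firefly luciferase activity measured with a commercial kit. β-galactosidase activity read on an ELISA reader. Controls: WY14643 (α), rosiglitazone (γ), GW501516 (δ).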

[3] = Half life in fasting Wistar rat at 30 mg/kg, po; format: ADME, organism-based; design: dose 30 mg/kg, route oral; conditions: in vivo
How it was run: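 Fasted male Wistar rats received one oral dose of 30 mg/kg. Plasma Cmax, T1/2 and Tmax are reported as mean ± SD of n = 3.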

Mus musculus [4] = assay: Hypolipidemic activity in Swiss albino mouse assessed as reduction in triglyceride level at 0.003 mg/kg, po; format: functional; design: scale not given: the % may be the effect or the level left
Mus musculus [5] = assay: Hypolipidemic activity in Swiss albino mouse assessed as reduction in triglyceride level at 0.3 mg/kg, po; format: functional; design: scale not given: the % may be the effect or the level left
Mus musculus [6] = assay: Hypolipidemic activity in Swiss albino mouse assessed as reduction in triglyceride level at 3 mg/kg, po; format: functional; design: scale not given: the % may be the effect or the level left
Mus musculus [7] = assay: Hypolipidemic activity in db/db mouse assessed as reduction in triglyceride level at 0.003 mg/kg, po; format: functional; design: scale not given: the % may be the effect or the level left
Mus musculus [8] = assay: Hypolipidemic activity in db/db mouse assessed as reduction in triglyceride level at 1 mg/kg, po; format: functional; design: scale not given: the % may be the effect or the level left
Mus musculus [9] = assay: Antihyperglycemic activity in db/db mouse assessed as reduction in plasma glucose level at 0.03 mg/kg, po; format: functional; design: scale not given: the % may be the effect or the level left
Rattus norvegicus [10] = assay: Toxicity in male Wistar rat assessed as heart to body weight ratio at 30 mg/kg, po measured after 28 days (reference value: 0.383 +/- 0.012); format: organism-based; design: dose 30 mg/kg, route oral; conditions: in vivo, 672 h
Rattus norvegicus [11] = assay: Toxicity in male Wistar rat assessed as liver to body weight ratio at 30 mg/kg, po measured after 28 days (reference value: 3.257 +/- 0.067); format: organism-based; design: dose 30 mg/kg, route oral; conditions: in vivo, 672 h
Rattus norvegicus [12] = assay: Toxicity in male Wistar rat assessed as adrenal to body weight ratio at 3 mg/kg, po measured after 28 days (reference value: 0.018 +/- 0.001); format: organism-based; design: dose 3 mg/kg, route oral; conditions: in vivo, 672 h
Rattus norvegicus [13] = assay: Toxicity in male Wistar rat assessed as adrenal to body weight ratio at 30 mg/kg, po measured after 28 days (reference value: 0.018 +/- 0.001); format: organism-based; design: dose 30 mg/kg, route oral; conditions: in vivo, 672 h
Rattus norvegicus [14] = assay: Toxicity in male Wistar rat assessed as thymus to body weight ratio at 3 mg/kg, po measured after 28 days (reference value: 0.081+/- 0.013); format: organism-based; design: dose 3 mg/kg, route oral; conditions: in vivo, 672 h
Rattus norvegicus [15] = assay: Toxicity in female Wistar rat assessed as heart to body weight ratio at 3 mg/kg, po measured after 28 days (reference value: 0.403 +/- 0.010); format: organism-based; design: dose 3 mg/kg, route oral; conditions: in vivo, 672 h
Rattus norvegicus [16] = assay: Toxicity in female Wistar rat assessed as heart to body weight ratio at 30 mg/kg, po measured after 28 days (reference value: 0.403 +/- 0.010); format: organism-based; design: dose 30 mg/kg, route oral; conditions: in vivo, 672 h
Rattus norvegicus [17] = assay: Toxicity in female Wistar rat assessed as ovary to body weight ratio at 30 mg/kg, po measured after 28 days (reference value: 0.039 +/- 0.005); format: organism-based, Female gonad; design: dose 30 mg/kg, route oral; conditions: in vivo, 672 h
Rattus norvegicus [18] = assay: Toxicity in female Wistar rat assessed as uterus to body weight ratio at 3 mg/kg, po measured after 28 days (reference value: 0.233 +/- 0.041); format: organism-based; design: dose 3 mg/kg, route oral; conditions: in vivo, 672 h
Rattus norvegicus [19] = assay: Toxicity in female Wistar rat assessed as uterus to body weight ratio at 30 mg/kg, po measured after 28 days (reference value: 0.233 +/- 0.041); format: organism-based; design: dose 30 mg/kg, route oral; conditions: in vivo, 672 h
Rattus norvegicus [20] = assay: Toxicity in male Wistar rat assessed as change in body weight at 30 mg/kg, po measured after 28 days relative to control; format: organism-based; design: dose 30 mg/kg, route oral; conditions: in vivo, 672 h
Rattus norvegicus [21] = assay: Toxicity in male Wistar rat assessed as Glucose level at 3 mg/kg, po measured after 28 days (reference value: 70 +/- 3.49 mg/dl); format: organism-based; design: dose 3 mg/kg, route oral; conditions: in vivo, 672 h
Rattus norvegicus [22] = assay: Toxicity in male Wistar rat assessed as SGOT level at 3 mg/kg, po measured after 28 days (reference value: 135.14 +/- 6.89 U/L); format: organism-based; design: dose 3 mg/kg, route oral; conditions: in vivo, 672 h
Rattus norvegicus [23] = assay: Toxicity in male Wistar rat assessed as albumin level at 30 mg/kg, po measured after 28 days (reference value: 3.66 +/- 0.10 g.dl); format: organism-based; design: dose 30 mg/kg, route oral; conditions: in vivo, 672 h
Rattus norvegicus [24] = assay: Toxicity in male Wistar rat assessed as urea level at 30 mg/kg, po measured after 28 days (reference value: 30.52 +/- 0.79 mg/dl); format: organism-based; design: dose 30 mg/kg, route oral; conditions: in vivo, 672 h
Rattus norvegicus [25] = assay: Toxicity in female Wistar rat assessed as hemoglobin level at 3 mg/kg, po measured after 28 days (reference value: 11.90 +/- 0.19 g/dl); format: organism-based; design: dose 3 mg/kg, route oral; conditions: in vivo, 672 h
Rattus norvegicus [26] = assay: Toxicity in female Wistar rat assessed as glucose level at 30 mg/kg, po measured after 28 days (reference value: 69.94 +/- 2.30 mg/dl); format: organism-based; design: dose 30 mg/kg, route oral; conditions: in vivo, 672 h

EC50 [1]: 0.31 pM
EC50 [2]: 18 pM
half-life [3]: 7.4 h
Compound: CCO[C@@H](Cc1ccc(OCCc2nc(-c3ccc(C)s3)oc2C)cc1)C(=O)O
Activity (Mus musculus [4]): 41.5%
Activity (Mus musculus [5]): 80.8%
Activity (Mus musculus [6]): 83.1%
Activity (Mus musculus [7]): 7.2%
Activity (Mus musculus [8]): 64.2%
Activity (Mus musculus [9]): 52.1%
Ratio (Rattus norvegicus [10]): 0.479
Ratio (Rattus norvegicus [11]): 8.099
Ratio (Rattus norvegicus [12]): 0.015
Ratio (Rattus norvegicus [13]): 0.018
Ratio (Rattus norvegicus [14]): 0.089
Ratio (Rattus norvegicus [15]): 0.46
Ratio (Rattus norvegicus [16]): 0.501
Ratio (Rattus norvegicus [17]): 0.024
Ratio (Rattus norvegicus [18]): 0.176
Ratio (Rattus norvegicus [19]): 0.189
Activity (Rattus norvegicus [20]): 24.01%
Activity (Rattus norvegicus [21]): 75.74 mg/dL
Activity (Rattus norvegicus [22]): 193.51 U/L
Activity (Rattus norvegicus [23]): 4.12 g/dL
Activity (Rattus norvegicus [24]): 34.58 mg/dL
Activity (Rattus norvegicus [25]): 11.84 g/dL
Activity (Rattus norvegicus [26]): 91.79 mg/dL

From ChEMBL document CHEMBL1811848 (Bioorg Med Chem Lett, 2011)
